Measured values published in ChEMBL document CHEMBL5149972, “Novel Antimalarial Tetrazoles and Amides Active against the Hemoglobin Degradation Pathway in Plasmodium falciparum” (J Med Chem, 2021).
pEC50, pIC50: −log10 of the molar value. ≈ marks a conversion by molar mass, not a printed value. Calls of active or inactive are those of the source. The calls are words filed in the database; no cut-off is given here.

Assays:
Hemozoin = experiment: Inhibition of Beta-hematin assessed as bis-pyridyl-Fe(III)PPIX complex formation incubated for 5 hrs by NP40 detergent-mediated colorimetric assay
Plasmodium falciparum [1] = experiment: Antiplasmodial activity against asexual blood stage Plasmodium falciparum 3D7 infected in human RBC assessed as parasite growth inhibition incubated for 72 hrs by SYBR Green dye based fluorescence assay; format: functional, organism-based
In short: (§1)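 Blood-stage cultures at 2% hematocrit, human O+ RBCs, RPMI 1640 + 25 mM HEPES, 0.5% Albumax-I, 23 mM bicarbonate, 92 μM hypoxanthine. Start at 0.5% parasitemia; 72 h at 37°C, 5% CO₂; freeze-thaw, then SYBR Green in saponin/Triton lysis buffer, 4 h RT dark; fluorescence ex 485/em 535 nm. 10-point curves, technical duplicates or triplicates, final 0.5% DMSO; four-parameter fit gives EC₅₀; mean ± std dev of biological replicates.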

Plasmodium falciparum [2] = experiment: Antiplasmodial activity against Plasmodium falciparum NF54 expressing transgenic luciferase assessed as parasite kill rate at trophozoite stage incubated for 6 hrs by bioluminescence relative rate of kill (BRRoK) assay; format: functional, organism-based; settings: RBC
[3] = (§2) Cytotoxicity against human HepG2 cells assessed as reduction in cell viability incubated for 72 hrs by CellTiter-Glo assay; format: toxicity, cell-based; settings: HepG2 cells
Plasmodium falciparum [4] = experiment: Antiplasmodial activity against Plasmodium falciparum NF54 expressing transgenic luciferase assessed as parasite kill rate at trophozoite stage incubated for 72 hrs by bioluminescence relative rate of kill (BRRoK) assay; format: functional, organism-based; settings: RBC
HepG2 = experiment: as §2; format: toxicity, cell-based; settings: hepg2, 72 h
Plasmodium falciparum [5] = experiment: Antiplasmodial activity against drug resistant Plasmodium falciparum Dd2 infected in human RBC assessed as parasite growth inhibition incubated for 72 hrs by SYBR Green dye based fluorescence assay; format: functional, organism-based; in short: as §1
[6] = Metabolic stability in human liver microsomes assessed as intrinsic clearance per mg of protein at 1 uM incubated for 60 mins presence of NADPH regenerating buffer system by LC-MS analysis; format: ADME, Microsome; settings: 1 h
[7] = Kinetic solubility of compound in PBS at pH 6.5 by HPLC analysis; format: physicochemical; settings: read-out: Kinetic_solubility
[8] = Kinetic solubility of compound in PBS at pH 2 by HPLC analysis; format: physicochemical; settings: read-out: Kinetic_solubility
Plasmodium falciparum [9] = experiment: Antiplasmodial activity against Plasmodium falciparum 3D7 infected in human RBC assessed as parasite growth inhibition incubated for 48 hrs by 3H-hypoxanthine incorporation assay; format: functional, organism-based; settings: 3D7, Erythrocyte
[10] = Plasmodium falciparum, 3D7, Erythrocyte, 72 h
[11] = Plasmodium falciparum, Dd2, Erythrocyte, 72 h

SMILES | pEC50 (Plasmodium falciparum [1]; [10]) | CC50 (HepG2) [µM] | pEC50 (Plasmodium falciparum [5]; [11]) | other results
Cc1cc(Nc2ccc3ccccc3c2)n2ncnc2n1 |  |  |  | pIC50 (Hemozoin): < 3.00
CC(=O)c1ccc(NC(=O)c2ccc(NC(=O)C3COc4ccccc4O3)cc2)cc1 (stereo unspecified) | 6.15 |  |  | Activity (Plasmodium falciparum [2]): Active; CC50 at 72 h [3]: > 30 µM; Activity (Plasmodium falciparum [4]): Active
CCC(C(=O)Nc1cccc(Cl)c1)N1C(=O)C(C)N=C(c2ccccc2)c2ccccc21 (stereo unspecified) | 6.51 |  |  | Activity (Plasmodium falciparum [2]): Active; CC50 at 72 h [3]: > 30 µM; Activity (Plasmodium falciparum [4]): Active
CCc1ccccc1N(C)C(=O)C(c1cncnc1)N(Cc1cccc(C(F)(F)F)c1)C1CC1 (racemic) | 6.62 | > 25 | 6.24 | 
Cc1ncc(C(C(=O)N(C)c2ccccc2C)N(Cc2cccc(C(F)(F)F)c2)C2CC2)cn1 (racemic) | 5.12 | > 30 | 5.11 | 
Cc1ccccc1-n1nnnc1C(c1cccnc1)N(C)Cc1cc(C(F)(F)F)ccc1F (racemic) | 6.00 |  | 5.60 | 
COc1ccc(C(F)(F)F)cc1CN(C)C(c1cccnc1)c1nnnn1-c1ccccc1C (racemic) | 5.89 |  |  | pEC50 (Plasmodium falciparum [5]; rbc): 5.43
Cc1ccccc1-n1nnnc1C(c1cncnc1)N(Cc1cc(F)cc(C(F)(F)F)c1)C1CC1 (racemic) | 6.43 |  |  | CC50 at 72 h [3]: 36 µM; pEC50 (Plasmodium falciparum [5]; rbc): 5.92
COc1ccccc1CN(C)C(c1ccccc1)c1nnnn1-c1ccccc1C (racemic) | 5.01 |  | 5.00 | 
Cc1ccccc1-n1nnnc1C(c1cccnc1)N(Cc1cc(C(F)(F)F)ccc1F)C1CC1 (racemic) | 6.22 |  | 6.17 | 
COc1ccc(Br)cc1CN(C)C(c1ccccc1)c1nnnn1-c1ccccc1C (racemic) |  | > 30 | 5.27 | pEC50 (Plasmodium falciparum [1]; rbc): 5.46; pIC50 (Hemozoin): < 3.00
O=C(C(c1cccnc1)N(Cc1cccc(C(F)(F)F)c1)C1CC1)N1CCCCC1 (racemic) | 5.74 | > 20 | 5.38 | CLH [6]: 244 µL/min/mg; solubility kinetic [7]: 25 µg/mL (≈ 59.9 µM); solubility kinetic [8]: > 100 µg/mL
Cc1ccccc1-n1nnnc1C(c1cncnc1)N(Cc1ccc(F)c(C(F)(F)F)c1)C1CC1 (racemic) | 6.33 |  | 6.17 | 
CCCN(C(c1cncnc1)c1nnnn1-c1ccccc1C)C1(c2cccc(C(F)(F)F)c2)CC1 (racemic) | 6.51 |  | 6.28 | 
CN(C(=O)C(c1cncnc1)N(Cc1cccc(C(F)(F)F)c1)C1CC1)c1ccccc1 (racemic) | 6.14 | > 30 | 5.70 | 
COc1ccc(C(F)(F)F)cc1CN(C1CC1)C(c1cccnc1)c1nnnn1-c1ccccc1C (racemic) | 6.31 |  | 6.32 | CLH [6]: 154 µL/min/mg; solubility kinetic [7]: 1.6 µg/mL (≈ 3.24 µM); solubility kinetic [8]: 12.5 µg/mL (≈ 25.3 µM)
CCCN(C(C(=O)N(C)c1ccccc1C)c1cccnc1)C1(c2cccc(C(F)(F)F)c2)CC1 (racemic) | 6.68 | > 15 | 6.48 | 
COc1ccc(C(F)(F)F)cc1CN(C)C(c1ccccc1)c1nnnn1-c1ccccc1C (racemic) | 5.77 |  | 5.43 | 
CN(Cc1cc(C(F)(F)F)ccc1F)C(c1cccnc1)c1nnnn1C1CCCCC1 (racemic) | 5.77 |  | 5.59 | 
Cc1ccccc1N(C)C(=O)C(c1cccnc1)N(Cc1cccc(OC(F)(F)F)c1)C1CC1 (racemic) | 6.49 | > 30 | 6.28 | 
Cc1ccccc1N(C)C(=O)C(c1cccnc1)N(Cc1cccc(C(F)(F)F)c1)C1CC1 (racemic) | 6.47 | > 30 | 6.23 | CLH [6]: 781 µL/min/mg; solubility kinetic [7]: 6.3 µg/mL (≈ 13.9 µM); solubility kinetic [8]: > 100 µg/mL
Cc1ccccc1-n1nnnc1C(C1CC1)N(Cc1cccc(C(F)(F)F)c1)C1CC1 (racemic) | 5.33 |  | 5.49 | 
Cc1ncccc1C(c1nnnn1C1CC1)N(C1CC1)C1(c2cccc(C(F)(F)F)c2)CC1 (racemic) | 4.85 | > 30 | 4.80 | 

SMILES | pEC50 (Plasmodium falciparum [1]; [10]) | CC50 (HepG2) [µM] | pEC50 (Plasmodium falciparum [5]; [11]) | other results
FC(F)(F)c1cccc(CN(C2CC2)C(c2cccnc2)c2nnnn2C2CC2)c1 (racemic) | 5.82 |  | 5.52 | 
Cc1ccccc1N(C)C(=O)C(c1cccnc1)N(Cc1cccc(SC(F)(F)F)c1)C1CC1 (racemic) | 6.51 | > 30 | 6.41 | 
CCCN(C(c1cccnc1)c1nnnn1-c1ccccc1C)C1(c2cccc(C(F)(F)F)c2)CC1 (racemic) | 6.64 | 10 | 6.39 | 
Cc1ccccc1N(C)C(=O)C(c1cncnc1)N(Cc1cccc(OC(F)(F)F)c1)C1CC1 (racemic) | 6.62 | > 30 | 6.23 | 
Cc1ccccc1-n1nnnc1C(c1cncnc1)N(Cc1cccc(C(F)(F)F)c1F)C1CC1 (racemic) | 6.33 |  | 6.15 | 
Cc1ccccc1N(C)C(=O)C(c1cncnc1)N(Cc1cccc(C(F)(F)F)c1)C1CC1 (racemic) | 6.40 | > 30 | 6.10 | CLH [6]: 531 µL/min/mg; solubility kinetic [7]: > 45 µg/mL; solubility kinetic [8]: 11 µg/mL (≈ 24.2 µM)
Cc1ccccc1N(C)C(=O)C(c1cncnc1)N(Cc1cccc(SC(F)(F)F)c1)C1CC1 (racemic) | 6.59 | > 30 | 6.00 | 
CCc1ccccc1N(C)C(=O)C(c1cccnc1)N(Cc1cccc(C(F)(F)F)c1)C1CC1 (racemic) | 6.72 | > 20 | 6.32 | 
COc1ccc(C(F)(F)F)cc1CN(C)C(c1cccnc1)c1nnnn1-c1ccccc1C (single isomer, unassigned; (+)) |  |  |  | pEC50 (Plasmodium falciparum [1]; rbc): 5.82; pEC50 (Plasmodium falciparum [5]; rbc): 5.60
Cc1ccccc1-n1nnnc1C(c1cncnc1)N(Cc1cc(F)cc(C(F)(F)F)c1)C1CC1 (single isomer, unassigned; (+)) |  |  |  | pEC50 (Plasmodium falciparum [1]; rbc): 6.46; pEC50 (Plasmodium falciparum [5]; rbc): 5.60
COc1ccc(Br)cc1CN(C)C(c1ccccc1)c1nnnn1-c1ccccc1C (single isomer, unassigned; (+)) |  |  |  | pEC50 (Plasmodium falciparum [1]; rbc): 5.82; pEC50 (Plasmodium falciparum [5]; rbc): 5.52
COc1ccc(C(F)(F)F)cc1CN(C)C(c1cccnc1)c1nnnn1-c1ccccc1C (single isomer, unassigned; (-)) |  |  |  | pEC50 (Plasmodium falciparum [5]; rbc): 5.77
Cc1ccccc1-n1nnnc1C(c1cncnc1)N(Cc1cc(F)cc(C(F)(F)F)c1)C1CC1 (single isomer, unassigned; (-)) |  | > 30 |  | pEC50 (Plasmodium falciparum [1]; rbc): 6.38; pEC50 (Plasmodium falciparum [5]; rbc): 5.59
COc1ccc(Br)cc1CN(C)C(c1ccccc1)c1nnnn1-c1ccccc1C (single isomer, unassigned; (-)) |  |  |  | pEC50 (Plasmodium falciparum [1]; rbc): 5.36; pEC50 (Plasmodium falciparum [5]; rbc): 5.40
O[C@@H](c1cc(C(F)(F)F)nc2c(C(F)(F)F)cccc12)[C@H]1CCCCN1 [(S,R)-MEFLOQUINE] |  |  |  | pIC50 (Hemozoin): 4.22
CCN(CC)Cc1cc(Nc2ccnc3cc(Cl)ccc23)ccc1O [AMODIAQUINE] |  |  |  | pIC50 (Hemozoin): 5.07
C[C@@H]1CC[C@H]2[C@@H](C)C(=O)O[C@@H]3O[C@@]4(C)CC[C@@H]1[C@]32OO4 [ARTEMISININ] | 7.89 |  |  | Activity (Plasmodium falciparum [2]): Active; CC50 at 72 h [3]: > 30 µM; pEC50 (Plasmodium falciparum [9]): 7.52; Activity (Plasmodium falciparum [4]): Active
C[C@H]1[C@H](OC(=O)CCC(=O)O)O[C@@H]2O[C@@]3(C)CC[C@H]4[C@H](C)CC[C@@H]1[C@@]24OO3 [ARTESUNATE] |  |  |  | pIC50 (Hemozoin): < 3.00
O=C1C(O)=C([C@H]2CC[C@H](c3ccc(Cl)cc3)CC2)C(=O)c2ccccc21 [ATOVAQUONE] | 8.89 |  |  | Activity (Plasmodium falciparum [2]): Active; CC50 at 72 h [3]: > 30 µM; pEC50 (Plasmodium falciparum [9]): 9.00; Activity (Plasmodium falciparum [4]): Active
C[C@H]1c2cccc(O)c2C(=O)C2=C(O)[C@]3(O)C(=O)C(C(N)=O)=C(O)[C@@H](N(C)C)[C@@H]3[C@@H](O)[C@@H]21 [DOXYCYCLINE] |  |  |  | pIC50 (Hemozoin): < 3.00
Cc1cc(Nc2ccc(S(F)(F)(F)(F)F)cc2)n2nc(C(C)(F)F)nc2n1 [DSM-265] | 8.30 |  |  | Activity (Plasmodium falciparum [2]): Active; CC50 at 72 h [3]: > 30 µM; Activity (Plasmodium falciparum [4]): Active
COc1ccc2nc3cc(Cl)ccc3c(Nc3cc(CN4CCCC4)c(O)c(CN4CCCC4)c3)c2n1 [PYRONARIDINE] |  |  |  | pIC50 (Hemozoin): 5.66
COc1ncnc(NS(=O)(=O)c2ccc(N)cc2)c1OC [SULFADOXINE] |  |  |  | pIC50 (Hemozoin): < 3.00
